The source made the active and inactive calls. No cut-off for these calls is given here.
Columns and labels:
Type in all cases: functional, cell-based
SK-MEL-2 = test: Cytotoxicity against human SK-MEL-2 cells after 48 hrs by sulforhodamine B assay; settings: SK-MEL-2, 48 h
Summary of the method: (§1)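 SRB assay, done in triplicate on each cell line across 1.56–50 µg/mL; IC50 determined per cell line. Lines are A549 (human lung cancer), B16F10 (mouse melanoma), HCT-15 (human colon), SKOV3 (human ovary) and SKMel2 (human skin).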

B16-F10 = test: Cytotoxicity against mouse B16F10 cells after 48 hrs by sulforhodamine B assay; settings: B16-F10, 48 h; summary of the method: as §1
A549 [1] = test: Cytotoxicity against human A549 cells after 48 hrs by sulforhodamine B assay; settings: A549, 48 h; summary of the method: as §1
HCT-15 = test: Cytotoxicity against human HCT15 cells after 48 hrs by sulforhodamine B assay; settings: HCT-15, 48 h; summary of the method: as §1
SK-OV-3 = test: Cytotoxicity against human SKOV3 cells after 48 hrs by sulforhodamine B assay; settings: SK-OV-3, 48 h; summary of the method: as §1
A549 [2] = test: Induction of microtubule disruption in human A549 cells at IC50 after 48 hrs by immunocytochemical analysis
A549 [3] = test: Induction of actin disruption in human A549 cells at IC50 after 48 hrs by immunocytochemical analysis
A549 [4] = test: Induction of nucleus disruption in human A549 cells at IC50 after 48 hrs by immunocytochemical analysis

Structure (SMILES)	IC50 (SK-MEL-2)	IC50 (B16-F10)	IC50 (A549 [1])	IC50 (HCT-15)	IC50 (SK-OV-3)	Activity (A549 [2])	Activity (A549 [3])	Activity (A549 [4])
COc1cc(CC(=O)OC[C@H](Cc2ccc(O)c(OC)c2)[C@H](CO)Cc2ccc(O)c(OC)c2)ccc1O (racemic)	> 76 µM	71.8 µM	65.3 µM	52.2 µM	> 76 µM			
COc1cc(CC(=O)OC[C@H](Cc2ccc(O)c(OC)c2)[C@H](COC(=O)Cc2ccc(O)c(OC)c2)Cc2ccc(O)c(OC)c2)ccc1O (racemic)	14.2 µM	13.3 µM	17.5 µM	15.9 µM	30.8 µM	Active	Active	inactive
COc1cc(CCC(=O)OC[C@H](Cc2ccc(O)c(OC)c2)[C@H](CO)Cc2ccc(O)c(OC)c2)ccc1O (racemic)	64 µM	68.4 µM	65.7 µM	49.6 µM	> 74 µM			
COc1cc(CCC(=O)OC[C@H](Cc2ccc(O)c(OC)c2)[C@H](COC(=O)CCc2ccc(O)c(OC)c2)Cc2ccc(O)c(OC)c2)ccc1O (racemic)	10.3 µM	12.8 µM	12.1 µM	10 µM	35.9 µM	Active	Active	inactive
COc1cc(/C=C/C(=O)OC[C@H](Cc2ccc(O)c(OC)c2)[C@H](COC(=O)/C=C/c2ccc(O)c(OC)c2)Cc2ccc(O)c(OC)c2)ccc1O (racemic)	8.3 µM	9.8 µM	7.1 µM	8.3 µM	21.7 µM	Active	Active	inactive
COc1cc(C[C@@H](CO)[C@H](CO)Cc2ccc(O)c(OC)c2)ccc1O (racemic) [(+)-SECOISOLARICIRESINOL]	> 110 µM	> 110 µM	> 110 µM	> 110 µM	> 110 µM			
COc1cc(/C=C/C(=O)OC[C@H](Cc2ccc(O)c(OC)c2)[C@H](CO)Cc2ccc(O)c(OC)c2)ccc1O (racemic) [HANULTARIN]	17.3 µM	21.4 µM	29.5 µM	29.3 µM	63.9 µM	Active	Active	inactive

From ChEMBL document CHEMBL1909510, “Synthesis and evaluation of cytotoxic effects of hanultarin and its derivatives” (Bioorg Med Chem Lett, 2011)
